Laboratory results: ChEMBL document CHEMBL4400536, “Design and synthesis of aminothiazole based Hepatitis B Virus (HBV) capsid inhibitors” (Eur J Med Chem, 2019)
Active and inactive are the calls of the source. The calls are words filed in the database; no cut-off is given here.

Experiments:
[1] = molecular target: Core antigen (Hepatitis B virus) (UniProt Q03732); assay: Inhibition of GFP-fused Hepatitis B Virus capsid expressed in HEK293T cells at 50 uM after 48 hrs relative to control; type: cell-based
Procedure, shortened: (§1)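 BiFC assay: HBc fused to Venus fragments VN (1–154) and VC (155–239) were co-transfected into 293T cells, then compounds were added. The dose series used 0, 0.5, 5 and 50 μM; SAR used 50 μM as percent inhibition. After 48 h, reconstituted fluorescence was read as mean fluorescent intensity on a plate reader, with fluorescence microscopy images.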

Hepatitis B virus [2] = assay: Antiviral activity against Hepatitis B virus infected in human HepG2.2.15 cells assessed as inhibition of viral replication after 7 days by RT-PCR analysis; type: functional, organism-based
[3] = molecular target: Core antigen (Hepatitis B virus) (UniProt Q03732); assay: Inhibition of GFP-fused Hepatitis B Virus capsid (HBVcAg-VFP-C155-239) expressed in HEK293T cells assessed as reduction in capsid assembly after 48 hrs by fluorescence microscopic analysis; type: cell-based; procedure, shortened: as §1
[4] = molecular target: Core antigen (Hepatitis B virus) (UniProt Q03732); assay: Inhibition of dimerization of HA-tagged Hepatitis B Virus capsid (HBVcAg-N1-154) expressed in HEK293T cells at 50 to 100 uM after 48 hrs by Western blot analysis; type: cell-based
Procedure, shortened: (§2)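 HEK293T cells were transfected with HBc-VN-HA or HBc-VC-FLAG and treated with DMSO, 50 or 100 μM compound. After 48 h, lysates were western blotted with anti-HA, anti-FLAG and anti-GAPDH.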

[5] = molecular target: Core antigen (Hepatitis B virus) (UniProt Q03732); assay: Inhibition of aggregation of HBV capsid (1 to 149 residues) expressed in Escherichia coli assessed as induction of abnormal capsid morphology at 0.2 to 50 uM by TEM analysis
Procedure, shortened: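 His-tagged Cp149 was expressed in E. coli (IPTG 1 mM), Ni-affinity purified and kept in PBS. Cp149 (10 μM) in 50 mM HEPES pH 7.5 was preincubated 1 h with compound (0.2–50 μM) or DMSO. Assembly was started with NaCl to 50 mM and equilibrated 60 h at 23 °C. Grids were stained with 2% uranyl acetate and viewed by TEM.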

[6] = Cytotoxicity against human HepG2.2.15 cells; type: cell-based, HepG2 2.2.15
Hepatitis B virus [7] = assay: Antiviral activity against Hepatitis B virus infected in BALB/c mouse injected with replication-competent HBV DNA plasmid HBV-1.2mer assessed as reduction in viral DNA replication at 30 mg/kg, iv measured after 2 weeks by RT-PCR analysis; type: functional, organism-based
Procedure, shortened: (§3)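 BALB/c transgenic mice carrying the replication-competent HBV-1.2mer plasmid were bled at day 0 for HBV DNA copies and randomly split into two groups of 3 males. Each group got 30 mg/kg compound or DMSO by tail vein, every 2 days, for 2 weeks. Blood was then collected. HBV DNA was measured by real-time PCR and HBsAg by ELISA.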

Hepatitis B virus [8] = assay: Antiviral activity against Hepatitis B virus infected in human […] assessed as reduction in viral DNA replication at 30 mg/kg dosed orthotopically every 3 days for 4 weeks by RT-PCR analysis; type: functional, organism-based
[9] = Acute toxicity in BALB/c mouse assessed as effect on body weight at 500 to 1000 mg/kg, ip measured after 2 weeks; type: organism-based; details: in vivo, 336 h
Procedure, shortened: (§4)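 Male Balb/c mice, 5 animals, given a single intraperitoneal injection at 0, 500 or 1000 mg/kg. Body weight followed for two weeks. On day 14, blood was taken for hepatic and renal function (AST, ALT, BUN, creatinine). Heart, liver, lung, spleen and kidney were sectioned, HE-stained and examined.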

[10] = Acute toxicity in BALB/c mouse assessed as effect on heart at 500 to 1000 mg/kg, ip measured on day 14 by hematoxylin and eosin staining based assay; type: organism-based; details: in vivo; procedure, shortened: as §4
[11] = Acute toxicity in BALB/c mouse assessed as effect on liver at 500 to 1000 mg/kg, ip measured on day 14 by hematoxylin and eosin staining based assay; type: organism-based; details: in vivo; procedure, shortened: as §4
[12] = Acute toxicity in BALB/c mouse assessed as effect on lung at 500 to 1000 mg/kg, ip measured on day 14 by hematoxylin and eosin staining based assay; type: organism-based; details: in vivo; procedure, shortened: as §4
[13] = Acute toxicity in BALB/c mouse assessed as effect on spleen at 500 to 1000 mg/kg, ip measured on day 14 by hematoxylin and eosin staining based assay; type: organism-based; details: in vivo; procedure, shortened: as §4
[14] = Acute toxicity in BALB/c mouse assessed as effect on kidney at 500 to 1000 mg/kg, ip measured on day 14 by hematoxylin and eosin staining based assay; type: organism-based; details: in vivo; procedure, shortened: as §4
[15] = Hepatic toxicity in BALB/c mouse assessed as effect on AST levels at 500 to 1000 mg/kg, ip measured on day 14; type: organism-based; details: in vivo; procedure, shortened: as §4
[16] = Hepatic toxicity in BALB/c mouse assessed as effect on ALT levels at 500 to 1000 mg/kg, ip measured on day 14; type: organism-based; details: in vivo; procedure, shortened: as §4
[17] = Renal toxicity in BALB/c mouse assessed as effect on BUN levels at 500 to 1000 mg/kg, ip measured on day 14; type: organism-based; details: in vivo; procedure, shortened: as §4
[18] = Renal toxicity in BALB/c mouse assessed as effect on CRE levels at 500 to 1000 mg/kg, ip measured on day 14; type: organism-based; details: in vivo; procedure, shortened: as §4
[19] = molecular target: Core antigen (Hepatitis B virus) (UniProt Q03732); assay: Inhibition of GFP-fused Hepatitis B Virus capsid (HBVcAg-GFP-N1-154) expressed in HEK293T cells assessed as reduction in capsid assembly after 48 hrs by fluorescence microscopic analysis; type: cell-based; procedure, shortened: as §1
[20] = molecular target: Core antigen (Hepatitis B virus) (UniProt Q03732); assay: Inhibition of dimerization of HA-tagged Hepatitis B Virus capsid (HBVcAg-C155-239) expressed in HEK293T cells at 50 to 100 uM after 48 hrs by Western blot analysis; type: cell-based; procedure, shortened: as §2
[21] = molecular target: Core antigen (Hepatitis B virus) (UniProt Q03732); assay: Inhibition of dimerization of HA-tagged Hepatitis B Virus capsid (HBVcAg-N1-154) expressed in HEK293T cells at 50 to 100 uM after 48 hrs by co-immunoprecipitation assay; type: cell-based
Procedure, shortened: (§5)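 HEK293T cells were co-transfected with HBc-VN-HA and HBc-VC-FLAG, then treated with DMSO or compound. After 48 h, lysates were co-immunoprecipitated with anti-HA beads and analysed by immunoblot.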

[22] = molecular target: Core antigen (Hepatitis B virus) (UniProt Q03732); assay: Inhibition of dimerization of HA-tagged Hepatitis B Virus capsid (HBVcAg-C155-239) expressed in HEK293T cells at 50 to 100 uM after 48 hrs by co-immunoprecipitation assay; type: cell-based; procedure, shortened: as §5
Hepatitis B virus [23] = assay: Antiviral activity against Hepatitis B virus infected in BALB/c mouse injected with replication-competent HBV DNA plasmid HBV-1.2mer assessed as reduction in HBsAg replication at 30 mg/kg, iv measured after 2 weeks by ELISA; type: functional, organism-based; procedure, shortened: as §3

Core antigen (Hepatitis B virus), sequence (Q03732 as listed by the source): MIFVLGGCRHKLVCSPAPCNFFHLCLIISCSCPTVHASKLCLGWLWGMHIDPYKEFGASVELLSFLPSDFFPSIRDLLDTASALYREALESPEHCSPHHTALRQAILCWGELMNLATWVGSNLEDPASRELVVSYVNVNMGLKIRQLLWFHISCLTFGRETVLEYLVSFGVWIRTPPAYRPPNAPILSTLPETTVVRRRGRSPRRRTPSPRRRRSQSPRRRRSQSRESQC

Compound: O=S(=O)(Nc1ncc(C(Oc2ccc3cc(Br)ccc3c2)c2ccc(Cl)cc2)s1)c1cccc2cccnc12 (centres undefined)
- inhibition [1]: 63%
- inhibition (Hepatitis B virus [2]): Dose-dependent effect
- IC50 (Hepatitis B virus [2]; HepG2.2.15, 168 h): 183 nM
- inhibition [3]: Dose-dependent effect
- inhibition [4]: Active
- inhibition [5]: Active
- CC50 [6]: > 50000 nM
- Activity (Hepatitis B virus [7]): Active
- Activity (Hepatitis B virus [8]): Active
- Activity [9]: Non-Toxic
- Activity [10]: Non-Toxic
- Activity [11]: Non-Toxic
- Activity [12]: Non-Toxic
- Activity [13]: Non-Toxic
- Activity [14]: Non-Toxic
- Activity [15]: Non-Toxic
- Activity [16]: Non-Toxic
- Activity [17]: Non-Toxic
- Activity [18]: Non-Toxic
- inhibition [19]: Dose-dependent effect
- inhibition [20]: Active
- inhibition [21]: Active
- inhibition [22]: Active
- Activity (Hepatitis B virus [23]): Active
